Reference: ChEMBL document CHEMBL1126808, “Asymmetric synthesis and biological evaluation of beta-L-(2R,5S)- and alpha-L-(2R,5R)-1,3-oxathiolane-pyrimidine and -purine nucleosides as potential anti-HIV agents” (J Med Chem, 1993)
pEC50, pIC50: −log10 of the molar value.

Legend:
[1] = system: Human immunodeficiency virus 1; test: Cytotoxicity against human peripheral blood mononuclear (PBM) cells […]; format: functional
Outline: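 Uninfected PHA-stimulated human PBM cells were cultured with or without drug, then aliquots were counted in trypan blue. IC50 came from a median-effect plot of dose–effect data.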

[2] = system: Human immunodeficiency virus; test: Anti-HIV-1 activity against human peripheral blood mononuclear (PBM) cells infected with HIV-1 strain LAV; format: functional, organism-based
Outline: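 Mitogen-stimulated human PBM cells infected with HIV-1 LAV at MOI 0.1 (titred by limiting dilution in PBM cells). Compounds were diluted into medium from 40 mM DMSO stocks (final DMSO <0.25%) and added about 45 min after infection. Read-out was supernatant RT level. EC50 came from a median-effect plot of dose–effect data.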

`OC[C@@H]1O[C@@H](n2cnc3c(Cl)ncnc32)CS1` was tested. Which pIC50 [1] did it give?
Its pIC50 is under 4.00.

And the pEC50 ([2]; Human immunodeficiency virus 1)?
The pEC50 was 5.56.

With `Nc1ncnc2c1ncn2[C@@H]1CS[C@H](CO)O1` as the molecule, how does the pIC50 [1] read?
The pIC50 was under 4.00.

What about the pEC50 ([2]; Human immunodeficiency virus 1) of the same molecule?
The pEC50 was 6.00.

How did the pIC50 [1] turn out when `O=c1[nH]c(=O)n([C@H]2CS[C@H](CO)O2)cc1Br` was run?
The pIC50 was under 4.00.

What about the pEC50 ([2]; Human immunodeficiency virus 1) of the same molecule?
The pEC50 was 3.92.

What does the source list for `Nc1nc(=O)n([C@H]2CS[C@H](CO)O2)cc1F`?
pIC50 [1]: < 4.00; pEC50 ([2]; Human immunodeficiency virus 1): 6.37

How did the pIC50 [1] turn out when `Cc1cn([C@H]2CS[C@H](CO)O2)c(=O)[nH]c1=O` was run?
The pIC50 was under 4.00.

What about the pEC50 ([2]; Human immunodeficiency virus 1) of the same molecule?
Its pEC50 is 5.36.

How did the pIC50 [1] turn out when `Cc1cn([C@H]2CS[C@H](CO)O2)c(=O)nc1N` was run?
Its pIC50 is under 4.00.

What about the pEC50 ([2]; Human immunodeficiency virus 1) of the same molecule?
The pEC50 was 6.35.

With `Nc1nc(Cl)c2ncn([C@@H]3CS[C@H](CO)O3)c2n1` as the molecule, how does the pIC50 [1] read?
Its pIC50 is under 4.00.

And the pEC50 ([2]; Human immunodeficiency virus 1)?
The pEC50 was 5.01.

How did the pIC50 [1] turn out when `Cc1cn([C@@H]2CS[C@H](CO)O2)c(=O)[nH]c1=O` was run?
The pIC50 was under 4.00.

What about the pEC50 ([2]; Human immunodeficiency virus 1) of the same molecule?
The pEC50 was 4.46.

`OC[C@@H]1O[C@H](n2cnc3c(O)ncnc32)CS1` was tested. Which pIC50 [1] did it give?
Its pIC50 is under 4.00.

What about the pEC50 ([2]; Human immunodeficiency virus 1) of the same molecule?
Its pEC50 is under 4.00.

How did the pIC50 [1] turn out when `Nc1nc(Cl)c2ncn([C@H]3CS[C@H](CO)O3)c2n1` was run?
The pIC50 was under 4.00.

What about the pEC50 ([2]; Human immunodeficiency virus 1) of the same molecule?
The pEC50 was 4.38.

`O=c1[nH]c(=O)n([C@H]2CS[C@H](CO)O2)cc1Cl` was tested. Which pIC50 [1] did it give?
Its pIC50 is under 4.00.

What about the pEC50 ([2]; Human immunodeficiency virus 1) of the same molecule?
The pEC50 was under 4.00.

With `O=c1[nH]c(=O)n([C@H]2CS[C@H](CO)O2)cc1I` as the molecule, how does the pIC50 [1] read?
Its pIC50 is under 4.00.

What about the pEC50 ([2]; Human immunodeficiency virus 1) of the same molecule?
Its pEC50 is 3.80.

Which results are given for `O=c1ccn([C@@H]2CS[C@H](CO)O2)c(=O)[nH]1`?
pIC50 [1]: < 4.00; pEC50 ([2]; Human immunodeficiency virus 1): 4.93

How did the pIC50 [1] turn out when `OC[C@@H]1O[C@@H](n2cnc3c(O)ncnc32)CS1` was run?
The pIC50 was under 4.00.

And the pEC50 ([2]; Human immunodeficiency virus 1)?
Its pEC50 is under 4.00.

With `Nc1nc(=O)n([C@@H]2CS[C@H](CO)O2)cc1Cl` as the molecule, how does the pIC50 [1] read?
The pIC50 was under 4.00.

And the pEC50 ([2]; Human immunodeficiency virus 1)?
The pEC50 was 4.50.

What does the source list for `O=c1[nH]c(=O)n([C@@H]2CS[C@H](CO)O2)cc1F`?
pIC50 [1]: < 4.00; pEC50 ([2]; Human immunodeficiency virus 1): < 4.00

What does the source list for `Nc1nc(=O)n([C@H]2CS[C@H](CO)O2)cc1Br`?
pIC50 [1]: < 4.00; pEC50 ([2]; Human immunodeficiency virus 1): < 4.00

How did the pIC50 [1] turn out when `O=c1[nH]c(=O)n([C@@H]2CS[C@H](CO)O2)cc1Cl` was run?
Its pIC50 is under 4.00.

And the pEC50 ([2]; Human immunodeficiency virus 1)?
The pEC50 was under 4.00.

Which results are given for `O=c1[nH]c(=O)n([C@@H]2CS[C@H](CO)O2)cc1I`?
pIC50 [1]: < 4.00; pEC50 ([2]; Human immunodeficiency virus 1): 4.03

`Nc1nc(O)c2ncn([C@@H]3CS[C@H](CO)O3)c2n1` was tested. Which pIC50 [1] did it give?
Its pIC50 is under 4.00.

And the pEC50 ([2]; Human immunodeficiency virus 1)?
Its pEC50 is 4.99.

`CNc1ncnc2c1ncn2[C@@H]1CS[C@H](CO)O1` was tested. Which pIC50 [1] did it give?
Its pIC50 is under 4.00.

What about the pEC50 ([2]; Human immunodeficiency virus 1) of the same molecule?
The pEC50 was 4.82.

How did the pIC50 [1] turn out when `OC[C@@H]1O[C@H](n2cnc3c(Cl)ncnc32)CS1` was run?
The pIC50 was under 4.00.

What about the pEC50 ([2]; Human immunodeficiency virus 1) of the same molecule?
The pEC50 was 5.84.

With `CNc1ncnc2c1ncn2[C@H]1CS[C@H](CO)O1` as the molecule, how does the pIC50 [1] read?
The pIC50 was under 4.00.

And the pEC50 ([2]; Human immunodeficiency virus 1)?
Its pEC50 is 4.89.

With `Nc1ncnc2c1ncn2[C@H]1CS[C@H](CO)O1` as the molecule, how does the pIC50 [1] read?
Its pIC50 is under 4.00.

And the pEC50 ([2]; Human immunodeficiency virus 1)?
The pEC50 was 4.10.

What does the source list for `Nc1nc(F)nc2c1ncn2[C@@H]1CS[C@H](CO)O1`?
pIC50 [1]: < 4.00; pEC50 ([2]; Human immunodeficiency virus 1): 4.79

How did the pIC50 [1] turn out when `Nc1nc(=O)n([C@@H]2CS[C@H](CO)O2)cc1I` was run?
The pIC50 was under 4.00.

What about the pEC50 ([2]; Human immunodeficiency virus 1) of the same molecule?
Its pEC50 is 6.85.

`Nc1nc(=O)n([C@@H]2CS[C@H](CO)O2)cc1Br` was tested. Which pIC50 [1] did it give?
The pIC50 was under 4.00.

And the pEC50 ([2]; Human immunodeficiency virus 1)?
Its pEC50 is 5.60.

`O=c1[nH]c(=O)n([C@H]2CS[C@H](CO)O2)cc1F` was tested. Which pIC50 [1] did it give?
The pIC50 was under 4.00.

And the pEC50 ([2]; Human immunodeficiency virus 1)?
The pEC50 was under 4.00.

Which results are given for `Nc1nc(F)nc2c1ncn2[C@H]1CS[C@H](CO)O1`?
pIC50 [1]: < 4.00; pEC50 ([2]; Human immunodeficiency virus 1): 4.80

What does the source list for `Cc1cn([C@@H]2CS[C@H](CO)O2)c(=O)nc1N`?
pIC50 [1]: < 4.00; pEC50 ([2]; Human immunodeficiency virus 1): 5.72

`O=c1ccn([C@H]2CS[C@H](CO)O2)c(=O)[nH]1` was tested. Which pIC50 [1] did it give?
The pIC50 was under 4.00.

What about the pEC50 ([2]; Human immunodeficiency virus 1) of the same molecule?
Its pEC50 is 4.48.

Which results are given for `O=c1[nH]c(=O)n([C@@H]2CS[C@H](CO)O2)cc1Br`?
pIC50 [1]: < 4.00; pEC50 ([2]; Human immunodeficiency virus 1): < 4.00

Which results are given for `Nc1nc(=O)n([C@H]2CS[C@H](CO)O2)cc1I`?
pIC50 [1]: < 4.00; pEC50 ([2]; Human immunodeficiency virus 1): < 4.00

Which results are given for `Nc1nc(O)c2ncn([C@H]3CS[C@H](CO)O3)c2n1`?
pIC50 [1]: < 4.00; pEC50 ([2]; Human immunodeficiency virus 1): < 4.00

How did the pIC50 [1] turn out when `Nc1nc(=O)n([C@H]2CS[C@H](CO)O2)cc1Cl` was run?
Its pIC50 is under 4.00.

And the pEC50 ([2]; Human immunodeficiency virus 1)?
The pEC50 was under 4.00.

How did the pEC50 [2] turn out when `Nc1ccn([C@@H]2CS[C@H](CO)O2)c(=O)n1` (stereo in doubt; 13) [LAMIVUDINE] was run?
The pEC50 was 8.74.

With `Nc1ccn([C@@H]2CS[C@H](CO)O2)c(=O)n1` (stereo in doubt; 14) [LAMIVUDINE] as the molecule, how does the pIC50 [1] read?
The pIC50 was under 4.00.

And the pEC50 [2]?
The pEC50 was 5.00.

`Nc1ccn([C@@H]2CS[C@H](CO)O2)c(=O)n1` (stereo in doubt; form 1) [LAMIVUDINE] was tested. Which pEC50 [2] did it give?
The pEC50 was 6.68.

How did the pEC50 [2] turn out when `Nc1ccn([C@@H]2CS[C@H](CO)O2)c(=O)n1` (stereo in doubt; form 2) [LAMIVUDINE] was run?
Its pEC50 is 7.22.

Which results are given for `Nc1nc(=O)n([C@@H]2CS[C@H](CO)O2)cc1F` [EMTRICITABINE]?
pIC50 [1]: < 4.00; pEC50 ([2]; Human immunodeficiency virus 1): 8.89

Which results are given for `Cc1cn([C@H]2C[C@H](N=[N+]=[N-])[C@@H](CO)O2)c(=O)[nH]c1=O` [ZIDOVUDINE]?
pIC50 [1]: < 4.00; pEC50 ([2]; Human immunodeficiency virus 1): 8.40
